This experiment has as its target Amyloid-beta precursor protein (Homo sapiens, UniProt P05067). In words: Displacement of [125I]IMPY from beta-amyloid plaques in Alzheimer's disease patient brain homogenate. Format: tissue-based. In short, it runs like this: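 Test compound was added at 10^-5–10^-10 M, serially diluted in PBS containing 0.1% BSA. Nonspecific binding was defined with 600 nM unlabeled IMPY. Incubation was 37 °C for 2 h, followed by GF/B vacuum filtration, PBS washes and γ counting. Ki came from nonlinear regression.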
A general note: In a radioligand displacement assay an active substance lowers the binding of a labelled ligand.

Amyloid-beta precursor protein, sequence (P05067 whole entry): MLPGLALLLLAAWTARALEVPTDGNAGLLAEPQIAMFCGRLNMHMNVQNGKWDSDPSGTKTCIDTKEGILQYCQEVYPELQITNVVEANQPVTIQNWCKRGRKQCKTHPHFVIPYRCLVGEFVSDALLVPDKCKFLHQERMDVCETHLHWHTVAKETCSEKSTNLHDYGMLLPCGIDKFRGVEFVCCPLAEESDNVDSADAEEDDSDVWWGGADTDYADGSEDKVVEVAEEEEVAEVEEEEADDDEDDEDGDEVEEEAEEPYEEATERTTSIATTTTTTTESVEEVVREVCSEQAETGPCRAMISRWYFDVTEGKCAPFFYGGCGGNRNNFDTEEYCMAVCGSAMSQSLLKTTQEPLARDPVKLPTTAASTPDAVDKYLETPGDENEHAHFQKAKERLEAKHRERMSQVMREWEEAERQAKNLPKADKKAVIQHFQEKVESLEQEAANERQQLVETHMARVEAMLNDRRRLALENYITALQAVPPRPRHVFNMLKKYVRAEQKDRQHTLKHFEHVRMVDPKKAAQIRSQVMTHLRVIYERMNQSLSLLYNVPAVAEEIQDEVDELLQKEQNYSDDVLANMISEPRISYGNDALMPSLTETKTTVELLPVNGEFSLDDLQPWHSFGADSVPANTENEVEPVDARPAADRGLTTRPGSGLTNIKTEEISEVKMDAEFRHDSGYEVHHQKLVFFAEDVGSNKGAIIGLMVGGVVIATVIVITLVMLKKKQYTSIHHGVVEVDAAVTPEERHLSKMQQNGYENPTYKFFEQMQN

The Ki is the equilibrium dissociation constant of an inhibitor or competing ligand from its target. Read a high Ki as a looser hold on the target. Compound `Nc1ccc2nc(-c3ccc(F)cc3)sc2c1` returned a Ki of 10 nM.
